Key:
Canis familiaris [1] = species: Canis familiaris; assay: The chronotropic effect tested in vitro by using isolated blood-perfused dog heart preparations; assay type: functional, Canis lupus familiaris
Procedure, shortened: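 Isolated dog sinoatrial node preparation, cross-circulated through cannulated arteries with blood from a pentobarbital-anesthetized, heparinized donor dog. Compounds were given intra-arterially by microsyringe, and sinus rate was recorded. Reported as an activity ratio: amrinone ED50 (dose giving half-maximal amrinone response) divided by the test-compound dose producing the same response.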

Canis familiaris [2] = species: Canis familiaris; assay: The inotropic effect tested in vitro by using isolated blood-perfused dog heart preparations; assay type: functional, Canis lupus familiaris
Procedure, shortened: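 Isolated dog papillary muscle, blood-perfused by cross-circulation through cannulated arteries from a pentobarbital-anesthetized, heparinized donor dog. Intra-arterial microsyringe injection; developed tension recorded. Activity ratio = amrinone ED50 (half-maximal amrinone response) / test-compound dose producing an equal response.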

Row | SMILES | Activity (Canis familiaris [1]) | Activity (Canis familiaris [2])
1 | COc1ccc(CNCC(O)COc2cccc3nc(O)ccc23)cc1OC (stereo unspecified) | 0 | 0
2 | CN(Cc1ccc(F)cc1)CC(O)COc1ccc2nc(O)ccc2c1 (stereo unspecified) | 0 | 2.8
3 | CN(CCSc1ccccc1)CC(O)COc1ccc2nc(O)ccc2c1 (stereo unspecified) | -1.1 | 4.5
4 | CN(CC[S+]([O-])c1ccccc1)CC(O)COc1ccc2nc(O)ccc2c1 (stereo unspecified) | 0 | 2.3
5 | CCN(CCOc1ccccc1)CC(O)COc1ccc2nc(O)ccc2c1 (stereo unspecified) | 0 | 5.3
6 | Oc1ccc2cc(OCC(O)CNCCc3ccccc3)ccc2n1 (stereo unspecified) | 0 | 1.5
7 | CN(CCc1ccccn1)CC(O)COc1ccc2nc(O)ccc2c1 (stereo unspecified) | 0 | 2.2
8 | CN(Cc1cccnc1)CC(O)COc1ccc2nc(O)ccc2c1 (stereo unspecified) | 0.3 | 1.7
9 | Oc1ccc2cc(OCC(O)CNCc3ccc(Cl)cc3)ccc2n1 (stereo unspecified) | 0 | 4.9
10 | COc1ccc(CNCC(O)COc2ccc3[nH]c(=O)ccc3c2)cc1OC (stereo unspecified) [TOBORINONE] | 0 | 5.2
11 | CN(Cc1ccccc1)CC(O)COc1ccc2nc(O)c(C#N)cc2c1 (stereo unspecified) | 1.1 | 1.6
12 | COc1ccc(CN(C)CC(O)COc2ccc3nc(O)ccc3c2)cc1 (stereo unspecified) | 0.2 | 2.8
13 | CN(Cc1ccccc1)CC(O)COc1ccc2c(c1)CCC(=O)N2 (stereo unspecified) | -0.2 | 0.1
14 | CN(Cc1ccccc1)CC(O)COc1ccc2nc(O)ccc2c1 (stereo unspecified) | 0 | 5.1
15 | Oc1ccc2cc(OCC(O)CNCc3cccs3)ccc2n1 (stereo unspecified) | 0.8 | 3.1
16 | CN(CCS(=O)(=O)c1ccccc1)CC(O)COc1ccc2nc(O)ccc2c1 (stereo unspecified) | 0.1 | 2.1
17 | CN(CCCSc1ccccc1)CC(O)COc1ccc2nc(O)ccc2c1 (stereo unspecified) | 4.3 | 1.3
18 | CN(Cc1ccc(Cl)cc1)CC(O)COc1ccc2nc(O)ccc2c1 (stereo unspecified) | 0.1 | 4
19 | COc1ccc(CNCC(O)COc2cc(C)c3nc(O)ccc3c2)cc1OC (stereo unspecified) | 0 | 0.5

Row | SMILES | Activity (Canis familiaris [1]) | Activity (Canis familiaris [2])
20 | COc1ccc(CNCC(O)COc2cccc3ccc(O)nc23)cc1OC (stereo unspecified) | 0 | 0
21 | Oc1ccc2cc(OCC(O)CNCc3ccc(F)cc3)ccc2n1 (stereo unspecified) | 0 | 3.5
22 | Oc1ccc2cc(OCC(O)CNCCCc3ccccc3)ccc2n1 (stereo unspecified) | 0.4 | 3.6
23 | CCN(CCc1ccccc1)CC(O)COc1ccc2nc(O)ccc2c1 (stereo unspecified) | 0.8 | 6.9
24 | CCN(Cc1ccccc1)CC(O)COc1ccc2nc(O)ccc2c1 (stereo unspecified) | 0 | 4
25 | CCN(CCCc1ccccc1)CC(O)COc1ccc2nc(O)ccc2c1 (stereo unspecified) | 0.2 | 3.2
26 | Oc1ccc2cc(OCC(O)CNCc3ccccc3)ccc2n1 (stereo unspecified) | 0 | 2.2
27 | CN(CCN(C)c1ccccc1)CC(O)COc1ccc2nc(O)ccc2c1 (stereo unspecified) | 0 | 5
28 | COc1ccc(CCNCC(O)COc2ccc3nc(O)ccc3c2)cc1OC (stereo unspecified) | -0.5 | 1.7
29 | CCN(Cc1ccccc1)CC(O)COc1cc(F)c2nc(O)ccc2c1 (stereo unspecified) | 0 | 4.1
30 | CN(Cc1ccncc1)CC(O)COc1ccc2nc(O)ccc2c1 (stereo unspecified) | 0.1 | 2.3
31 | Oc1ccc2cc(OCC(O)CNCc3ccccn3)ccc2n1 (stereo unspecified) | 0 | 0.6
32 | Cc1ccc(CN(C)CC(O)COc2ccc3nc(O)ccc3c2)cc1 (stereo unspecified) | 0 | 1.7
33 | CCN(Cc1ccccc1)CC(O)COc1cc(C)c2nc(O)ccc2c1 (stereo unspecified) | -0.4 | 0.8
34 | CN(CCCN(C)c1ccccc1)CC(O)COc1ccc2nc(O)ccc2c1 (stereo unspecified) | 0 | 1.3
35 | COc1ccc(CNCC(O)COc2ccc3ccc(O)nc3c2)cc1OC (stereo unspecified) | -0.2 | 0
36 | CN(Cc1ccccn1)CC(O)COc1ccc2nc(O)ccc2c1 (stereo unspecified) | 0 | 2.2
37 | COc1cccc(CNCC(O)COc2ccc3nc(O)ccc3c2)c1 (stereo unspecified) | 0 | 3.8
38 | COc1ccc(CNCC(O)COc2ccc3nc(O)ccc3c2)cc1 (stereo unspecified) | 0 | 4.9
